Reference: ChEMBL document CHEMBL4261658, “4-Hydroxy-3-nitro-5-ureido-benzenesulfonamides Selectively Target the Tumor-Associated Carbonic Anhydrase Isoforms IX and XII Showing Hypoxia-Enhanced Antiproliferative Profiles” (J Med Chem, 2018)

Key:
Carbonic anhydrase 9 = Carbonic anhydrase 9 (Homo sapiens, UniProt Q16790); test: Inhibition of carbonic anhydrase 9 (unknown origin) preincubated for 15 mins by stopped flow CO2 hydration assay
Carbonic anhydrase 12 = Carbonic anhydrase 12 (Homo sapiens, UniProt O43570)
Carbonic anhydrase 12, sequence (O43570 whole entry): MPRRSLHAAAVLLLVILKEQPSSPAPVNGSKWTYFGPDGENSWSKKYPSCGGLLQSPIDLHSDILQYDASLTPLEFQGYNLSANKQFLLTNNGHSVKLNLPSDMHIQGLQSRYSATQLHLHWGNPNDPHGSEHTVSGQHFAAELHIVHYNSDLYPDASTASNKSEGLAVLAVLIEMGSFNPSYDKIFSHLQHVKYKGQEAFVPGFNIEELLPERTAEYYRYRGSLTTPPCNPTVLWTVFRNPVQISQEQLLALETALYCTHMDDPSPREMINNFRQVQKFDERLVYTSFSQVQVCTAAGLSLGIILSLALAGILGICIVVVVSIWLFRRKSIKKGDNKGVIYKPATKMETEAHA

Homo sapiens = organism: Homo sapiens; test: Selectivity ratio of Ki for carbonic anhydrase 2 (unknown origin) to Ki for carbonic anhydrase 9 (unknown origin)
Carbonic anhydrase 1 = Carbonic anhydrase 1 (Homo sapiens, UniProt P00915); test: Inhibition of recombinant human cytosolic carbonic anhydrase 1 preincubated for 15 mins by stopped flow CO2 hydration assay
Carbonic anhydrase 1, sequence (P00915 whole entry): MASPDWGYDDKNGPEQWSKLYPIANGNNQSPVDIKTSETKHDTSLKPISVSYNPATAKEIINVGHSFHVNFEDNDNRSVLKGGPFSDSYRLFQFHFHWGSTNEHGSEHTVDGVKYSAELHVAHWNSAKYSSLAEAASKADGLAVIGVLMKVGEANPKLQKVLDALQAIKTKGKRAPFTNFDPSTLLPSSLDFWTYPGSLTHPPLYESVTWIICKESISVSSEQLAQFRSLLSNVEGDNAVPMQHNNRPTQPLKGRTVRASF

HT-29 [1] = test: Cytotoxicity against human HT-29 cells assessed as cell viability at 200 uM after 48 hrs under hypoxic conditions by MTT assay (reference value: 100%); type: functional; settings: Homo sapiens, HT-29, 48 h; read-out: Activity
Outline: (§1)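 Cells cultured in high-glucose DMEM with 20% FBS at 37 °C and 5% CO2, seeded at 1x10^4/well, then dosed 24 h later (0–200 μM) for 48 h. Hypoxia: 1% O2, 5% CO2, balance N2 in a hypoxic workstation; normoxia: 20% O2 in air, 5% CO2. MTT (1 mg/ml) for 30 min at 37 °C, formazan dissolved in DMSO, A550. Untreated control set to 100%; quadruplicates, ≥3 cell batches, mean ± S.E.M.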

MDA-MB-231 [2] = test: Cytotoxicity against human MDA-MB-231 cells assessed as reduction in cell viability after 48 hrs under hypoxic conditions by MTT assay; type: functional, cell-based; settings: for IC50: MDA-MB-231, 48 h; outline: as §1
HT-29 [3] = test: Cytotoxicity against human HT-29 cells assessed as cell viability at 30 uM after 48 hrs under hypoxic conditions by MTT assay (reference value: 100%); type: functional; settings: Homo sapiens, HT-29, 48 h; read-out: Activity; outline: as §1
MDA-MB-231 [4] = test: Cytotoxicity against human MDA-MB-231 cells assessed as cell viability at 200 uM after 48 hrs under hypoxic conditions by MTT assay (reference value: 100%); type: functional; settings: MDA-MB-231, 48 h, read-out: Activity; outline: as §1
MDA-MB-231 [5] = test: Cytotoxicity against human MDA-MB-231 cells assessed as cell viability at 100 uM after 48 hrs under hypoxic conditions by MTT assay (reference value: 100%); type: functional; settings: MDA-MB-231, 48 h, read-out: Activity; outline: as §1
PC-3 [6] = test: Cytotoxicity against human PC3 cells assessed as reduction in cell viability after 48 hrs under hypoxic conditions by MTT assay; type: functional, cell-based; settings: for IC50: PC-3, 48 h; outline: as §1
MDA-MB-231 [7] = test: Cytotoxicity against human MDA-MB-231 cells assessed as cell viability at 200 uM after 48 hrs under normoxic conditions by MTT assay (reference value: 100%); type: functional; settings: MDA-MB-231, 48 h, read-out: Activity; outline: as §1
MDA-MB-231 [8] = test: Cytotoxicity against human MDA-MB-231 cells assessed as cell viability at 100 uM after 48 hrs under normoxic conditions by MTT assay (reference value: 100%); type: functional; settings: MDA-MB-231, 48 h, read-out: Activity; outline: as §1
PC-3 [9] = test: Cytotoxicity against human PC3 cells assessed as cell viability at 30 uM after 48 hrs under hypoxic conditions by MTT assay (reference value: 100%); type: functional; settings: PC-3, 48 h, read-out: Activity; outline: as §1
HT-29 [10] = test: Cytotoxicity against human HT-29 cells assessed as cell viability at 100 uM after 48 hrs under normoxic conditions by MTT assay (reference value: 100%); type: functional; settings: Homo sapiens, HT-29, 48 h; read-out: Activity; outline: as §1
HT-29 [11] = test: Cytotoxicity against human HT-29 cells assessed as cell viability at 200 uM after 48 hrs under normoxic conditions by MTT assay (reference value: 100%); type: functional; settings: Homo sapiens, HT-29, 48 h; read-out: Activity; outline: as §1
PC-3 [12] = test: Cytotoxicity against human PC3 cells assessed as cell viability at 30 uM after 48 hrs under normoxic conditions by MTT assay (reference value: 100%); type: functional; settings: PC-3, 48 h, read-out: Activity; outline: as §1
PC-3 [13] = test: Cytotoxicity against human PC3 cells assessed as cell viability at 100 uM after 48 hrs under hypoxic conditions by MTT assay (reference value: 100%); type: functional; settings: PC-3, 48 h, read-out: Activity; outline: as §1
PC-3 [14] = test: Cytotoxicity against human PC3 cells assessed as reduction in cell viability after 48 hrs under normoxic conditions by MTT assay; type: functional, cell-based; settings: for IC50: PC-3, 48 h; outline: as §1
HT-29 [15] = test: Cytotoxicity against human HT-29 cells assessed as reduction in cell viability after 48 hrs under hypoxic conditions by MTT assay; type: functional, cell-based; settings: for IC50: HT-29, 48 h; outline: as §1
HT-29 [16] = test: Cytotoxicity against human HT-29 cells assessed as reduction in cell viability after 48 hrs under normoxic conditions by MTT assay; type: functional, cell-based; settings: for IC50: HT-29, 48 h; outline: as §1
PC-3 [17] = test: Cytotoxicity against human PC3 cells assessed as cell viability at 100 uM after 48 hrs under normoxic conditions by MTT assay (reference value: 100%); type: functional; settings: PC-3, 48 h, read-out: Activity; outline: as §1
MDA-MB-231 [18] = test: Cytotoxicity against human MDA-MB-231 cells assessed as cell viability at 30 uM after 48 hrs under normoxic conditions by MTT assay (reference value: 100%); type: functional; settings: MDA-MB-231, 48 h, read-out: Activity; outline: as §1
MDA-MB-231 [19] = test: Cytotoxicity against human MDA-MB-231 cells assessed as reduction in cell viability after 48 hrs under normoxic conditions by MTT assay; type: functional, cell-based; settings: for IC50: MDA-MB-231, 48 h; outline: as §1
PC-3 [20] = test: Cytotoxicity against human PC3 cells assessed as cell viability at 200 uM after 48 hrs under normoxic conditions by MTT assay (reference value: 100%); type: functional; settings: PC-3, 48 h, read-out: Activity; outline: as §1
PC-3 [21] = test: Cytotoxicity against human PC3 cells assessed as cell viability at 200 uM after 48 hrs under hypoxic conditions by MTT assay (reference value: 100%); type: functional; settings: PC-3, 48 h, read-out: Activity; outline: as §1
HT-29 [22] = test: Cytotoxicity against human HT-29 cells assessed as cell viability at 30 uM after 48 hrs under normoxic conditions by MTT assay (reference value: 100%); type: functional; settings: Homo sapiens, HT-29, 48 h; read-out: Activity; outline: as §1
MDA-MB-231 [23] = test: Cytotoxicity against human MDA-MB-231 cells assessed as cell viability at 30 uM after 48 hrs under hypoxic conditions by MTT assay (reference value: 100%); type: functional; settings: MDA-MB-231, 48 h, read-out: Activity; outline: as §1
HT-29 [24] = test: Cytotoxicity against human HT-29 cells assessed as cell viability at 100 uM after 48 hrs under hypoxic conditions by MTT assay (reference value: 100%); type: functional; settings: Homo sapiens, HT-29, 48 h; read-out: Activity; outline: as §1

SMILES	Ki (Carbonic anhydrase 9) [µM]	Ki (Carbonic anhydrase 12) [µM]	viability at 200 µM (HT-29 [1]) [%]	Activity (MDA-MB-231 [2])	IC50 (MDA-MB-231 [2]) [µM]	viability at 30 µM (HT-29 [3]) [%]	viability at 200 µM (MDA-MB-231 [4]) [%]	viability at 100 µM (MDA-MB-231 [5]) [%]	Activity (PC-3 [6])	IC50 (PC-3 [6]) [µM]	viability at 200 µM (MDA-MB-231 [7]) [%]	viability at 100 µM (MDA-MB-231 [8]) [%]	viability at 30 µM (PC-3 [9]) [%]	viability at 100 µM (HT-29 [10]) [%]	viability at 200 µM (HT-29 [11]) [%]	viability at 30 µM (PC-3 [12]) [%]	viability at 100 µM (PC-3 [13]) [%]	Activity (PC-3 [14])	IC50 (PC-3 [14]) [µM]	Activity (HT-29 [15])	also measured
NS(=O)(=O)c1cc(NC(=O)Nc2ccccc2)c(O)c([N+](=O)[O-])c1	0.94	0.83	–	–	–	–	–	–	–	–	–	–	–	–	–	–	–	–	–	–	Ratio Ki (Homo sapiens): 3; Ki (Carbonic anhydrase 1): > 50 µM
NS(=O)(=O)c1cc(NC(=O)c2ccc(F)cc2)c(OC(=O)c2ccc(F)cc2)c([N+](=O)[O-])c1	0.1	0.21	8.4	Dose-dependent effect	52.3	96.6	13	13.3	Dose-dependent effect	56.3	85.8	89.3	95.7	5.7	6.6	51.6	29.9	Dose-dependent effect	30.6	Dose-dependent effect	IC50 (HT-29 [15]): 58.6 µM; Activity (HT-29 [16]): Dose-dependent effect; IC50 (HT-29 [16]): 40.6 µM; viability at 100 µM (PC-3 [17]): 13.9%; viability at 30 µM (MDA-MB-231 [18]): 89.5%; Activity (MDA-MB-231 [19]): Dose-dependent effect; IC50 (MDA-MB-231 [19]): > 200 µM; viability at 200 µM (PC-3 [20]): 10.2%; viability at 200 µM (PC-3 [21]): 15.6%; viability at 30 µM (HT-29 [22]): 62.8%; viability at 30 µM (MDA-MB-231 [23]): 92.9%; viability at 100 µM (HT-29 [24]): 24.2%
NS(=O)(=O)c1cc(NC(=O)NCc2ccco2)c(O)c([N+](=O)[O-])c1	0.39	0.53	–	–	–	–	–	–	–	–	–	–	–	–	–	–	–	–	–	–	Ki (Carbonic anhydrase 1): > 50 µM
Nc1cc(S(N)(=O)=O)cc([N+](=O)[O-])c1O	0.21	0.2	100	Dose-dependent effect	> 200	108	60.2	72.8	Dose-dependent effect	> 200	78.8	81.4	81.8	107	105	69.7	58.4	Dose-dependent effect	> 200	Dose-dependent effect	IC50 (HT-29 [15]): > 200 µM; Activity (HT-29 [16]): Dose-dependent effect; IC50 (HT-29 [16]): > 200 µM; viability at 100 µM (PC-3 [17]): 91.8%; viability at 30 µM (MDA-MB-231 [18]): 93%; Activity (MDA-MB-231 [19]): Dose-dependent effect; IC50 (MDA-MB-231 [19]): > 200 µM; viability at 200 µM (PC-3 [20]): 92.3%; viability at 200 µM (PC-3 [21]): 55.3%; viability at 30 µM (HT-29 [22]): 95.7%; viability at 30 µM (MDA-MB-231 [23]): 81.3%; viability at 100 µM (HT-29 [24]): 93.2%
NS(=O)(=O)c1cc(NC(=O)NCCc2ccccc2)c(O)c([N+](=O)[O-])c1	0.11	0.31	53.8	Dose-dependent effect	194	76.7	48.2	79.8	Dose-dependent effect	> 200	85.1	107	85.2	85.8	80.7	115	62.7	Dose-dependent effect	> 200	Dose-dependent effect	Ratio Ki (Homo sapiens): 28; IC50 (HT-29 [15]): > 200 µM; Activity (HT-29 [16]): Dose-dependent effect; IC50 (HT-29 [16]): > 200 µM; viability at 100 µM (PC-3 [17]): 68.5%; viability at 30 µM (MDA-MB-231 [18]): 108%; Activity (MDA-MB-231 [19]): Dose-dependent effect; IC50 (MDA-MB-231 [19]): > 200 µM; viability at 200 µM (PC-3 [20]): 63.5%; viability at 200 µM (PC-3 [21]): 61.9%; viability at 30 µM (HT-29 [22]): 97.6%; viability at 30 µM (MDA-MB-231 [23]): 72%; viability at 100 µM (HT-29 [24]): 57.3%
NS(=O)(=O)c1cc(NC(=O)Nc2ccc(F)cc2)c(O)c([N+](=O)[O-])c1	0.34	0.5	79.3	Dose-dependent effect	> 200	90.8	61.7	68.4	Dose-dependent effect	134	90.3	92.8	83	112	107	86.9	61.3	Dose-dependent effect	> 200	Dose-dependent effect	IC50 (HT-29 [15]): > 200 µM; Activity (HT-29 [16]): Dose-dependent effect; IC50 (HT-29 [16]): > 200 µM; viability at 100 µM (PC-3 [17]): 71.7%; viability at 30 µM (MDA-MB-231 [18]): 100%; Activity (MDA-MB-231 [19]): Dose-dependent effect; IC50 (MDA-MB-231 [19]): > 200 µM; viability at 200 µM (PC-3 [20]): 56.2%; viability at 200 µM (PC-3 [21]): 23.5%; viability at 30 µM (HT-29 [22]): 110%; viability at 30 µM (MDA-MB-231 [23]): 84.8%; viability at 100 µM (HT-29 [24]): 88.2%
